# Laboratory results from ChEMBL document CHEMBL1128485, “(E)-4-(2-[[3-(indol-5-yl)-1-oxo-2-butenyl]amino]phenoxy)butyric acid derivatives: a new class of steroid 5 alpha-reductase inhibitors in the rat prostate. 1” (J Med Chem, 1995).
# Experiments:
# [1] = target: T1, Steroid 5-alpha-reductase (Rattus norvegicus, UniProt P24008+P31214); test: (§1) Inhibitory activity against Steroid 5-alpha-reductase in prostates from male rats; assay type: tissue-based, Prostate gland
# T1 sequence (P24008 whole entry): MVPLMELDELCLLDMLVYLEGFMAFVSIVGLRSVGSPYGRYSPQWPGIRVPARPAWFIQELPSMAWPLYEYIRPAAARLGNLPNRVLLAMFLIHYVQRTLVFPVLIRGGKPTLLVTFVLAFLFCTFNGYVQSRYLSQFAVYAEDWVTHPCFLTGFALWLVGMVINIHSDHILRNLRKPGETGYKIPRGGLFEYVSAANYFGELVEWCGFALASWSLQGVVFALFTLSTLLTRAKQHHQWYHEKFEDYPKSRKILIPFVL
# T1 sequence (P31214 whole entry): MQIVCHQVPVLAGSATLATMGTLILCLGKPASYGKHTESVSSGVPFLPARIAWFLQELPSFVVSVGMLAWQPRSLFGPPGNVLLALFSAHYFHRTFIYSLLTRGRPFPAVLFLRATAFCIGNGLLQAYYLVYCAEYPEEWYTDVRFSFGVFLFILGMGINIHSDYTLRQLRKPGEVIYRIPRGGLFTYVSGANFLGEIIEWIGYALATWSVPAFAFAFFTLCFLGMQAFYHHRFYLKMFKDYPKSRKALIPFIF
# Summary of the method: (§2)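 Ventral prostate from male Wistar rats (200–300 g), homogenized in ice-cold 0.32 M sucrose, 1 mM DTT, 20 mM sodium phosphate pH 6.5. Particulate pellet spun at 140000g, stored at –80 °C, used at 1 mg protein. Compounds added in ethanol. Incubated 37 °C, 20 min, extracted with ethyl acetate. [14C]T and DHT measured by TLC radioscan. IC50 given as mean ± SE of three experiments.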
# [2] = target: Steroid 5-alpha-reductase (Rattus norvegicus) (UniProt P24008+P31214); test: as §1; assay type: tissue-based; set-up: concentration or dose not given beside the values; conditions: Prostate gland; concentration not given here
# Summary of the method: as §2, with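 “protein. Reaction run in 40 mM phosphate pH 6.5 with 1 mM DTT, 150 µM NADPH and 3 µM [14C]testosterone.” for “protein.”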
compound,measurement,setting,value
CCCC(CC)n1ccc2cc(/C(C)=C/C(=O)Nc3ccccc3OCCCC(=O)O)ccc21 (stereo unspecified),IC50,[1],0.0093 µM
C/C(=C\C(=O)Nc1ccccc1OCCCC(=O)O)c1ccc2c(ccn2C2CCCCC2)c1,inhibition,[2],48%
CCCCC(CCCC)n1ccc2cc(/C(C)=C/C(=O)Nc3ccccc3OCCCC(=O)O)ccc21,IC50,[1],0.021 µM
C/C(=C\C(=O)Nc1ccccc1OCCCC(=O)O)c1ccc2c(ccn2C(c2ccccc2)c2ccncc2)c1 (stereo unspecified),IC50,[1],0.026 µM
C/C(=C\C(=O)Nc1ccccc1OCCCC(=O)O)c1ccc2c(ccn2Cc2ccc(C)cc2)c1,IC50,[1],0.088 µM
C/C(=C\C(=O)Nc1ccccc1OCCCC(=O)O)c1ccc2c(ccn2C(c2ccc(Cl)cc2)c2ccc(Cl)cc2)c1,IC50,[1],0.025 µM
CCCC(c1ccccc1)n1ccc2cc(/C(C)=C/C(=O)Nc3ccccc3OCCCC(=O)O)ccc21 (stereo unspecified),IC50,[1],0.0091 µM
C/C(=C\C(=O)Nc1ccccc1OCCCC(=O)O)c1ccc2c(ccn2C(C)c2ccccc2)c1 (stereo unspecified),IC50,[1],0.019 µM
C/C(=C\C(=O)Nc1cccc(F)c1OCCCC(=O)O)c1ccc2c(ccn2C(c2ccccc2)c2ccccc2)c1,IC50,[1],0.015 µM
C/C(=C\C(=O)Nc1ccccc1OCCCC(=O)O)c1ccc2c(ccn2C2c3ccccc3CCc3ccccc32)c1,inhibition,[2],31%
C/C(=C\C(=O)Nc1ccccc1OCCCC(=O)O)c1ccc2c(ccn2Cc2ccc(C(F)(F)F)cc2)c1,IC50,[1],0.3 µM
C/C(=C\C(=O)Nc1cc(C)ccc1OCCCC(=O)O)c1ccc2c(ccn2C(c2ccccc2)c2ccccc2)c1,inhibition,[2],45%
C/C(=C\C(=O)Nc1ccccc1OCCCC(=O)O)c1ccc2c(ccn2C(c2ccccc2)c2cccnc2)c1 (stereo unspecified),IC50,[1],0.047 µM
CCCCCC(c1ccccc1)n1ccc2cc(/C(C)=C/C(=O)Nc3ccccc3OCCCC(=O)O)ccc21 (stereo unspecified),IC50,[1],0.025 µM
C/C(=C\C(=O)Nc1ccccc1OCCCC(=O)O)c1ccc2c(ccn2C)c1,IC50,[1],0.78 µM
CCCC(C(C)C)n1ccc2cc(/C(C)=C/C(=O)Nc3ccccc3OCCCC(=O)O)ccc21 (stereo unspecified),IC50,[1],0.0072 µM
C/C(=C\C(=O)Nc1ccccc1OCCCC(=O)O)c1ccc2c(ccn2C(C(C)C)C(C)C)c1,IC50,[1],0.014 µM
CCCCC(C)n1ccc2cc(/C(C)=C/C(=O)Nc3ccccc3OCCCC(=O)O)ccc21 (stereo unspecified),IC50,[1],0.006 µM
C/C(=C\C(=O)Nc1cc(Cl)ccc1OCCCC(=O)O)c1ccc2c(ccn2C(c2ccccc2)c2ccccc2)c1,inhibition,[2],38%
C/C(=C\C(=O)Nc1ccccc1OCCCC(=O)O)c1ccc2c(ccn2Cc2cccc(C)c2)c1,IC50,[1],0.25 µM
C/C(=C\C(=O)Nc1ccccc1OCCCC(=O)O)c1ccc2c(ccn2Cc2ccc(C(C)(C)C)cc2)c1,IC50,[1],0.17 µM
C/C(=C\C(=O)Nc1ccccc1OCCCC(=O)O)c1ccc2c(ccn2CC(C)(C)C)c1.Cc1ccccc1,IC50,[1],0.084 µM
CCCC(CCC)n1ccc2cc(/C(C)=C/C(=O)Nc3ccc(OCCCC(=O)O)cc3)ccc21,inhibition,[2],28%
CCCn1ccc2cc(/C(C)=C/C(=O)Nc3ccccc3OCCCC(=O)O)ccc21,IC50,[1],0.19 µM
C/C(=C\C(=O)Nc1ccc(F)cc1OCCCC(=O)O)c1ccc2c(ccn2C(c2ccccc2)c2ccccc2)c1,IC50,[1],0.0036 µM
C/C(=C\C(=O)Nc1ccccc1OCCCC(=O)O)c1ccc2c(ccn2Cc2ccc(F)cc2)c1,IC50,[1],0.097 µM
C/C(=C\C(=O)Nc1ccccc1OCCCC(=O)O)c1ccc2c(ccn2C(C)c2ccc3ccccc3c2)c1 (stereo unspecified),inhibition,[2],26%
CCCCC(CC)n1ccc2cc(/C(C)=C/C(=O)Nc3ccccc3OCCCC(=O)O)ccc21 (stereo unspecified),IC50,[1],0.0071 µM
C/C(=C\C(=O)Nc1ccc(C)cc1OCCCC(=O)O)c1ccc2c(ccn2C(c2ccccc2)c2ccccc2)c1,IC50,[1],0.014 µM
C/C(=C\C(=O)N(C)c1ccccc1OCCCC(=O)O)c1ccc2c(ccn2C(C)c2ccccc2)c1 (stereo unspecified),inhibition,[2],8%
CC(C)=CCn1ccc2cc(/C(C)=C/C(=O)Nc3ccccc3OCCCC(=O)O)ccc21,IC50,[1],0.12 µM
C/C(=C\C(=O)Nc1ccccc1OCCCC(=O)O)c1ccc2c(ccn2C(c2ccccc2)c2ccccn2)c1 (stereo unspecified),IC50,[1],0.037 µM
COc1ccc(C(c2ccccc2)n2ccc3cc(/C(C)=C/C(=O)Nc4ccccc4OCCCC(=O)O)ccc32)cc1 (stereo unspecified),IC50,[1],0.0088 µM
CCCCc1ccc(Cn2ccc3cc(/C(C)=C/C(=O)Nc4ccccc4OCCCC(=O)O)ccc32)cc1,IC50,[1],0.1 µM
C/C(=C\C(=O)Nc1ccccc1OCCCC(=O)O)c1ccc2c(ccn2CC(C)C)c1,IC50,[1],0.16 µM
C/C(=C\C(=O)Nc1ccccc1OCCCC(=O)O)c1ccc2c(ccn2C(c2ccccc2)C(C)C)c1 (stereo unspecified),IC50,[1],0.025 µM
CCCC(C)n1ccc2cc(/C(C)=C/C(=O)Nc3ccccc3OCCCC(=O)O)ccc21 (stereo unspecified),IC50,[1],0.0078 µM
CCCCCC(CCCCC)n1ccc2cc(/C(C)=C/C(=O)Nc3ccccc3OCCCC(=O)O)ccc21,IC50,[1],0.025 µM
CCCCn1ccc2cc(/C(C)=C/C(=O)Nc3ccccc3OCCCC(=O)O)ccc21,IC50,[1],0.043 µM
COc1ccc(C(c2ccc(OC)cc2)n2ccc3cc(/C(C)=C/C(=O)Nc4ccccc4OCCCC(=O)O)ccc32)cc1,IC50,[1],0.0098 µM
C/C(=C\C(=O)Nc1ccccc1OCCCC(=O)O)c1ccc2c(ccn2C(CC(C)C)c2ccccc2)c1 (stereo unspecified),IC50,[1],0.0063 µM
CCCCCCn1ccc2cc(/C(C)=C/C(=O)Nc3ccccc3OCCCC(=O)O)ccc21,IC50,[1],0.077 µM
C/C(=C\C(=O)Nc1ccccc1OCCCC(=O)O)c1ccc2c(ccn2Cc2ccccc2C)c1,IC50,[1],0.069 µM
C/C(=C\C(=O)Nc1ccccc1OCCCC(=O)O)c1ccc2c(ccn2C(c2ccccc2)c2ccccc2)c1,IC50,[1],0.0056 µM
CCCCCn1ccc2cc(/C(C)=C/C(=O)Nc3ccccc3OCCCC(=O)O)ccc21,IC50,[1],0.023 µM
CCC(C)n1ccc2cc(/C(C)=C/C(=O)Nc3ccccc3OCCCC(=O)O)ccc21 (stereo unspecified),IC50,[1],0.067 µM
C/C(=C\C(=O)Nc1ccccc1SCCCC(=O)O)c1ccc2c(ccn2C(c2ccccc2)c2ccccc2)c1,IC50,[1],0.039 µM
CCCCCCCn1ccc2cc(/C(C)=C/C(=O)Nc3ccccc3OCCCC(=O)O)ccc21,IC50,[1],0.12 µM
CCCCC(c1ccccc1)n1ccc2cc(/C(C)=C/C(=O)Nc3ccccc3OCCCC(=O)O)ccc21 (stereo unspecified),IC50,[1],0.0098 µM
COc1ccc(Cn2ccc3cc(/C(C)=C/C(=O)Nc4ccccc4OCCCC(=O)O)ccc32)cc1,IC50,[1],0.48 µM
CCC(c1ccccc1)n1ccc2cc(/C(C)=C/C(=O)Nc3ccccc3OCCCC(=O)O)ccc21 (stereo unspecified),IC50,[1],0.019 µM
CCCC(CCC)n1ccc2cc(/C(C)=C/C(=O)Nc3cccc(OCCCC(=O)O)c3)ccc21,inhibition,[2],19%
C/C(=C\C(=O)Nc1ccccc1OCCCC(=O)O)c1ccc2c(ccn2C(c2ccccc2)c2ccc(C(F)(F)F)cc2)c1 (stereo unspecified),IC50,[1],0.0081 µM
C/C(=C\C(=O)Nc1ccccc1OCCCC(=O)O)c1ccc2c(ccn2C(c2ccc(C)cc2)c2ccc(C)cc2)c1,IC50,[1],0.0088 µM
C/C(=C\C(=O)Nc1ccccc1OCCCC(=O)O)c1ccc2c(ccn2C(c2ccccc2C)c2ccccc2C)c1,IC50,[1],0.019 µM
C/C(=C\C(=O)Nc1cc(F)ccc1OCCCC(=O)O)c1ccc2c(ccn2C(c2ccccc2)c2ccccc2)c1,inhibition,[2],52%
